NRP1-CendR mod: NRP-1/CendR interaction modulation. inhibition, % at 25 µM. 0.85% of 360,000 active. FAM-RPARPAR peptide binding to NRP-1, fluorescence polarization;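 active = inhibition or corrected inhibition above about 18%, plus a signal ratio from 0.5 to 1.5, limit read from the data, passing the limit was not always enough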
Target sequence (O14786 whole entry, looked up): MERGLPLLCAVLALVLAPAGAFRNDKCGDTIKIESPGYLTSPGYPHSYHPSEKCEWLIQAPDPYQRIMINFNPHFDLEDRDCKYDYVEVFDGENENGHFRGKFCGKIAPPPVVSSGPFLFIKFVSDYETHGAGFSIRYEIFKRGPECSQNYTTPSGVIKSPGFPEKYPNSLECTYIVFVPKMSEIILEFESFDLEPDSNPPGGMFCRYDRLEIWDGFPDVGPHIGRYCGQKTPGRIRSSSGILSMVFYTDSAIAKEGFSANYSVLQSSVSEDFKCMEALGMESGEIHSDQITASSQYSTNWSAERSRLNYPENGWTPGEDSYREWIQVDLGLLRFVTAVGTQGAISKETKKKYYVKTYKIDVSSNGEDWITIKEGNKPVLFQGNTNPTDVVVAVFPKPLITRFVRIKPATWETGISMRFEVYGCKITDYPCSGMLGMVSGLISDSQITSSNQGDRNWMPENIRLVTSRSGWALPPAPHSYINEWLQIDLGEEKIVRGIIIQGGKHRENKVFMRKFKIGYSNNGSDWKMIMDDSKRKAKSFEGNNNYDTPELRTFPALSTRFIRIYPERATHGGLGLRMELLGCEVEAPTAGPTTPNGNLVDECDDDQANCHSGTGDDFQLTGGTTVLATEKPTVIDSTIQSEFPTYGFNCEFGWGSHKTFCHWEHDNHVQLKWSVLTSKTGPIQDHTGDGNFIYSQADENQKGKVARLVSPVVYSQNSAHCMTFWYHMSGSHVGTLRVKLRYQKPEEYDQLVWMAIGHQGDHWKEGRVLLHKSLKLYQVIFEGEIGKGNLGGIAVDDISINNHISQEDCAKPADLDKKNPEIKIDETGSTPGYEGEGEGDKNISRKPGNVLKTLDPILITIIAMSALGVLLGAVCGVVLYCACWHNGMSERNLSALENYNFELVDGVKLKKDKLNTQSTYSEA
DDE Tn7 FP inh: inhibitors of Tn7 peptide binding to human fibrin DD(E); P02675; FP displacement of FITC-Tn7 peptide from fibrin DD(E); 0% = median of compound wells per plate; inhibition, % at 8.3 µM; 0.13% of 370,000 active; AID 720508;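 active = inhibition above the mean of compounds falling within the control limits plus 3 SD of them, cut at about 14% in these data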
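Assay system: Human fibrin DD(E) protein | Medium: Tris buffer with calcium and detergent, pH 7.8 | Reagent: 0.1 µM fluorescent Tn7 | Compound dosing: Single point at 8.3 µM | Times: 10 min preincubation, 3 h with tracer, room temperature | Detection: Fluorescence polarization of the labelled Tn7 tracer | Controls: Aha-Tn7 high control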
CRFBP-R2 agonist: CRF-BP/CRF-R2 complex agonism. HEK293 CRF-R2/CRF-BP, calcium dye fluorescence (FLIPR); percent of saturating CRF peptide response. activation, % at 13.2 µM. 0.46% of 350,000 active. AID 588473;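 active = activation of at least 50%, plus an integration ratio under a set limit after plate pattern correction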
CRFBP-R2 block: blocks CRF-induced signaling of the CRF-BP/CRF-R2 complex. 0.59% of 350,000 active. inhibition, % at 11.8 µM. HEK293 CRF-R2/CRF-BP, CRF-induced calcium fluorescence. AID 588475;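 active = inhibition of the ligand-induced calcium signal above about 50% at the single tested concentration, limit read from the data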
KLK7 zymogen act: activators of human kallikrein-7 zymogen; purified proKLK7, EDANS-DABCYL substrate fluorescence; 100% is mature enzyme control, 0% vehicle; P49862; activation, % at 7 µM; 0.9% of 370,000 active;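 active = activation above the mean of all tested compounds plus 3 SD, computed per campaign excluding outliers beyond control limits, cut at about 13% in these data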
Tn6 DDE FP: inhibitors of Tn6 peptide binding to human fibrin DD(E); P02675; Fibrin DD(E) TRITC-Tn6 fluorescence polarization displacement; inhibition, % at 8.3 µM; 0.21% of 370,000 active;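 active = inhibition above a per-campaign cutoff: mean of compounds within control limits plus 3 SD, cut at about 15% in these data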
Tn7 DDE conf: confirmation of inhibitors of Tn7 binding to human fibrin DD(E). FP displacement of TRITC-Tn7 peptide from DD(E); 0% set at plate's compound-well median. shares compounds with DDE Tn7 FP inh. inhibition, % at 8.3 µM. 5% of 460 active;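 active = inhibition above the campaign cutoff, the mean of compounds within control limits plus 3 SD, cut at about 14% in these data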;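 note: displacers lower polarization since freed probe rises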
Tn7 DDE ctr: counter-screen hit for Tn7 peptide-fibrin DD(E) binding disruption | shares compounds with DDE Tn7 FP inh | TRITC-Tn7 probe displacement, fluorescence polarization | inhibition, % at 8.3 µM | 3% of 460 active | AID 720633;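 active = inhibition above the cutoff, the mean of compounds lying between the control bounds plus 3 SD of those compounds, cut at about 17% in these data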
Of the large screens only hits and unclear results are named; the others gave an inactive call (follow-up assays come after a bar, where shown). The list is not random: actives were taken first. Their share in the collection is about 2.9%.

CCOc1ccc(NC(=O)CCN2CCCCC2)cc1	DDE Tn7 FP inh 16 | Tn7 DDE conf inactive | Tn7 DDE ctr inactive
CCC1=Nc2cc(C(=O)O)ccc2Sc2ccc(Cl)cc21	DDE Tn7 FP inh 15 | Tn7 DDE conf inactive | Tn7 DDE ctr inactive
O=c1c(N=Nc2ccc(O)cc2)c(-c2ccccc2)[nH]n1-c1ccc([N+](=O)[O-])cc1	none
CC(=O)n1c2ccccc2c2ccccc21	DDE Tn7 FP inh 14 | Tn7 DDE conf inactive | Tn7 DDE ctr inactive
CC(=O)C1=C(C)N(Cc2ccc(F)cc2)C(=S)NC1c1ccc(Br)cc1 (stereo not drawn)	none (no result: NRP1-CendR mod, CRFBP-R2 agonist, CRFBP-R2 block)
C=C1CCN(C(C(=O)OC)C(C)C)S(=O)(=O)c2ccccc21 (stereo not drawn)	none
Cc1c(O)ccc2c(CN(C)Cc3ccccc3)cc(=O)oc12	none
Cc1ccc2nc(-c3ccc4c(c3)OCCO4)cn2c1	none
Cc1ccc(NC(=O)CCNS(=O)(=O)c2cccc3nonc23)cc1	none
O=C(c1cccc(NC2=NC3CS(=O)(=O)CC3S2)c1)N1CCN(c2cccc(Cl)c2)CC1 (stereo not drawn)	DDE Tn7 FP inh 17 | Tn7 DDE conf inactive | Tn7 DDE ctr inactive
CCOc1ccc(C=Nn2c(-c3cccc(OC(C)C)c3)n[nH]c2=S)cc1	none (no result: NRP1-CendR mod, CRFBP-R2 agonist, CRFBP-R2 block)
CCCCOc1ccc(N=Cc2cccs2)cc1	none
Cc1ccc(NC(=O)C2CCN(c3nnc(-n4cccc4)s3)CC2)c(C)c1	none (no result: NRP1-CendR mod, CRFBP-R2 agonist, CRFBP-R2 block)
O=C(Cn1c(Cc2ccccc2)nc2ccccc21)NCc1ccc2c(c1)OCO2	DDE Tn7 FP inh 15 | Tn7 DDE conf inactive | Tn7 DDE ctr inactive
Cc1ccc(CN2CCSc3ccc(C(=O)NC4CCCC4)cc32)cc1	none (no result: DDE Tn7 FP inh, KLK7 zymogen act, Tn6 DDE FP)
Cn1c(CC(=O)Nc2ccccc2Cl)nnc1SCC(=O)Nc1nncs1	DDE Tn7 FP inh 14 | Tn7 DDE conf inactive | Tn7 DDE ctr inactive
Cn1c(CN2CCCCC2)nc2cc(NC(=O)c3ccc(F)cc3)ccc21	DDE Tn7 FP inh 15 | Tn7 DDE conf inactive | Tn7 DDE ctr inactive
O=C(CSc1nnc(Cc2ccccc2)o1)NCCN1C(=O)CSC1=O	DDE Tn7 FP inh 16 | Tn7 DDE conf inactive | Tn7 DDE ctr inactive
COc1cc(C2c3c(-c4ccccc4O)n[nH]c3C(=O)N2Cc2ccco2)cc(OC)c1OC (stereo not drawn)	none
CSc1ccc(C2C(C(=O)c3ccco3)=C(O)C(=O)N2c2nnc(SC)s2)cc1 (stereo not drawn)	DDE Tn7 FP inh 26 | Tn7 DDE conf inactive | Tn7 DDE ctr inactive
CCCCCC[C@@H](CC)CN(C(=O)Oc1ccccc1)c1ccccc1	DDE Tn7 FP inh 15 (no result: NRP1-CendR mod, CRFBP-R2 agonist, CRFBP-R2 block) | Tn7 DDE conf inactive | Tn7 DDE ctr inactive
CC1(c2ccc(Cl)cc2)NC(=O)N(CC(=O)N2CCc3ccccc3C2)C1=O (stereo not drawn)	DDE Tn7 FP inh 15 | Tn7 DDE conf inactive | Tn7 DDE ctr inactive
Cc1ccccc1S(=O)Cc1ccc(C(=O)NC2CCN(Cc3ccccc3)CC2)o1 (stereo not drawn)	DDE Tn7 FP inh 14 | Tn7 DDE conf inactive | Tn7 DDE ctr inactive
O=C(CSc1nc2c(cnn2-c2ccc(F)cc2)c(=O)[nH]1)N1CCCCC1	DDE Tn7 FP inh 15 | Tn7 DDE conf inactive | Tn7 DDE ctr inactive
S=c1[nH]nc(-c2cccc(Cl)c2)n1/N=C/c1ccco1	none (no result: NRP1-CendR mod, DDE Tn7 FP inh, KLK7 zymogen act, Tn6 DDE FP)
COc1ccccc1NC(=O)OC1CC2CC1[C@H]1CCCCN1[C@H]2Cc1ccccc1 (stereo partly drawn)	none (no result: NRP1-CendR mod, CRFBP-R2 agonist, CRFBP-R2 block)

Screening results from PubChem BioAssay.
